Calls of active or inactive are those of the source. The rule behind the calls is not given here.
How the values were obtained:
Type in all cases: functional, cell-based
[1] = test system: RAW264.7; assay: Antioxidant activity in lipopolysaccharide-stimulated mouse RAW264.7 cells assessed as decrease in ROS level at 0.1 to 10 uM using DCFH-DA by fluorescence assay
In short: (§1)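 RAW 264.7 cells (DMEM, 10% FBS, penicillin-streptomycin) seeded for 24 h, then treated with compounds at […] with or without LPS […]. Loaded with […] DCFH-DA for 20 min at 37 °C in 5% CO2, washed three times with PBS. Fluorescence read at ex488/em525 by laser scanning microscopy and quantified on a microplate reader.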

[2] = test system: RAW264.7; assay: Protection against LPS-induced cytotoxicity in mouse RAW264.7 cells assessed as cell viability at 0.1 to 100 uM pretreated for 1 hr before LPS challenge measured after 24 hrs by MTT assay
In short: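 RAW 264.7 cells seeded at 10⁴/well in 96-well plates and grown 24 h at 37 °C, 5% CO2. Pretreated with compounds at […] for 1 h, washed, then exposed to LPS for 24 h. MTT 0.5 mg/ml added for 4 h, formazan dissolved in DMSO, absorbance read at 570 nm.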

[3] = test system: RAW264.7; assay: Inhibition of LPS-induced P67phox protein expression in mouse RAW264.7 cells up to 10 uM pretreated for 1 hr before LPS challenge by Western blot analysis
In short: (§2)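 RAW 264.7 cells pretreated 1 h with compound at […], then stimulated with LPS […] for 24 h. Cytoplasmic extracts run on 12% SDS gel and transferred to PVDF. Membranes blocked in 5% nonfat milk/TBS, probed overnight at 4 °C with mouse anti-p67phox and β-actin (1:2000). HRP anti-mouse secondary 1 h at room temperature, ECL detection.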

[4] = test system: RAW264.7; assay: Antioxidant activity in lipopolysaccharide-stimulated mouse RAW264.7 cells assessed as decrease in ROS level using DCFH-DA by fluorescence assay; in short: as §1
[5] = test system: RAW264.7; assay: Inhibition of LPS-induced P67phox protein expression in mouse RAW264.7 cells compound pretreated for 1 hr before LPS challenge by Western blot analysis; in short: as §2

Row | SMILES | Activity [1] | Activity [2] | inhibition [3] | Activity [4] | inhibition [5]
1 | COc1cc(C(C)=O)ccc1O | inactive | inactive | inactive | – | –
2 | COc1cc(C(C)=O)cc(/C=[N+](\[O-])C(C)(C)C)c1O | inactive | – | inactive | – | –
3 | COc1cc(C(C)=O)cc(NC(=O)CCCC[C@@H]2CCSS2)c1O | – | Active | – | Dose-dependent effect | Dose-dependent effect
4 | COc1cc(C(C)=O)cc(CNc2cc(C(C)=O)cc(OC)c2O)c1O | – | Active | – | Dose-dependent effect | Dose-dependent effect
